Experimental data published in ChEMBL document CHEMBL1140383, “Synthesis of 5-nitro-2-furancarbohydrazides and their cis-diamminedichloroplatinum complexes as bitopic and irreversible human thioredoxin reductase inhibitors” (J Med Chem, 2005).

Experiments:
Thioredoxin reductase [1] = biological target: T1, Thioredoxin reductase (Homo sapiens, UniProt Q16881+Q9NNW7+Q86VQ6); experiment: Inhibitory concentration (25 uM) against human thioredoxin reductase; assay type: protein assay
Method in brief: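 Placental hTrxR screen in 100 mM sodium phosphate, 2 mM EDTA, pH 7.0. Mix held 500 μM NADPH, 200 μM DTNBA and 25 μM inhibitor. Reaction started with native enzyme. Thionitrobenzamide formation read at 416 nm over time, with and without inhibitor.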

Thioredoxin reductase [2] = biological target: T1, Thioredoxin reductase; experiment: Inhibitory concentration against wild type mutant human thioredoxin reductase (hTrxRdelta-16) pre-incubated for 10 min at 25 degree C in buffer in the presence of 200 uM NADPH; assay type: protein assay
Method in brief: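 Truncated recombinant hTrxRΔ-16 preincubated 10 min at 25 °C with 200 μM NADPH and inhibitor in potassium phosphate/EDTA buffer, pH 7.4. Reaction started with 3 mM DTNB; TNB formation read at 412 nm. DMF controls. IC50 from dose–response curves.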

Thioredoxin reductase [3] = biological target: T1, Thioredoxin reductase; experiment: Inhibitory concentration against wild type human thioredoxin reductase (5 nM) pre-incubated for 10 min at 25 degree C in buffer in the presence of 200 uM NADPH; assay type: protein assay
Method in brief: (§1)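 Placental wt-hTrxR (5 nM) preincubated 10 min at 25 °C with 200 μM NADPH and inhibitor (from 10 mM DMF stock) in 100 mM potassium phosphate, 2 mM EDTA, pH 7.4. Started with 3 mM DTNB; TNB formation read at 412 nm. DMF controls. IC50 from dose–response curves, mean of at least three determinations.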

[4] = biological target: T2, Glutathione reductase, mitochondrial (Homo sapiens, UniProt P00390); experiment: Inhibitory concentration against human glutathione reductase
T2 sequence (P00390 whole entry): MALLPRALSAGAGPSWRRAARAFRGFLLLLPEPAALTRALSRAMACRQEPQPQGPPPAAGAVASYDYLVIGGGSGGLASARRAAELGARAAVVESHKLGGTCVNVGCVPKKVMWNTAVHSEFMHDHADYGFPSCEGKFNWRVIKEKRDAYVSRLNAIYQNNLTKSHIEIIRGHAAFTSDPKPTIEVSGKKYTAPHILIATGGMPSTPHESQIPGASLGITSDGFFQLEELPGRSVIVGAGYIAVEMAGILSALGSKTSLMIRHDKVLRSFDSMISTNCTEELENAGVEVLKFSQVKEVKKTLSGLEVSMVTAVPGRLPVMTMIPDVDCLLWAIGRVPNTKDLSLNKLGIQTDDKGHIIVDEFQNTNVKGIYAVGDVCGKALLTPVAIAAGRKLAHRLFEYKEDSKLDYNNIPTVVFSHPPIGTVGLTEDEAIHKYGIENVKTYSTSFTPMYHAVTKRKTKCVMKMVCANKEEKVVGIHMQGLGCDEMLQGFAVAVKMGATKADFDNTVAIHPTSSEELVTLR

MCF7 [5] = experiment: Inhibitory concentration against MCF-7 cell line; assay type: functional, cell-based, Homo sapiens
Method in brief: (§2)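 Human tumour lines grown in DMEM at 37 °C under 5% CO2, seeded in 96-well plates. Dosed next day in quadruplicate with 1:2 serial dilutions, 50 to 0.8 μg/mL; platinum complexes from DMF stock, cisplatin in water. After 96 h cells fixed in 3% formaldehyde and stained with 1% crystal violet, absorbance at 595 nm. For MCF-7 the dye was eluted with ethanol/1% acetic acid before reading. IC50 from fitted dose–response curves.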

Thioredoxin reductase [6] = biological target: T1, Thioredoxin reductase; experiment: Inhibitory concentration against wild type mutant human thioredoxin reductase (Sec498Cys) (100 nM) pre-incubated for 10 min at 25 degree C in buffer in the presence of 200 uM NADPH; assay type: protein assay
Method in brief: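 Recombinant hTrxR Sec498Cys (100 nM) preincubated 10 min at 25 °C with 200 μM NADPH and inhibitor in potassium phosphate/EDTA buffer, pH 7.4. Started with 3 mM DTNB; absorbance read at 412 nm. DMF controls. IC50 from dose–response curves, mean of at least three determinations.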

Thioredoxin reductase [7] = biological target: T1, Thioredoxin reductase; experiment: Inhibitory concentration against wild type human thioredoxin reductase (30 nM) pre-incubated for 10 min at 25 degree C in phosphate buffer in the presence of 100 uM NADPH; assay type: protein assay
Method in brief: as §1, with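 “(30” for “(5”, “100” for “200”, “20 μM hTrxC72S; NADPH oxidation” for “3 mM DTNB; TNB formation”, “340” for “412”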

SK-MEL-25 [8] = experiment: Inhibitory concentration against SK-MEL-25 cell line; assay type: functional, cell-based, Homo sapiens; method in brief: as §2
Thioredoxin reductase [9] = biological target: T1, Thioredoxin reductase; experiment: Inhibitory concentration against wild type human thioredoxin reductase; assay type: protein assay; method in brief: as §1
Thioredoxin reductase [10] = biological target: T1, Thioredoxin reductase; experiment: Inhibitory concentration against wild type mutant human thioredoxin reductase (Sec498Cys) (1.3 uM) pre-incubated for 10 min at 25 degree C in buffer in the presence of 100 uM NADPH; assay type: protein assay
Method in brief: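 Recombinant hTrxR Sec498Cys (1.3 μM) preincubated 10 min at 25 °C with 100 μM NADPH and inhibitor in potassium phosphate/EDTA buffer, pH 7.4. Reaction started with 20 μM hTrxC72S; NADPH oxidation read at 340 nm. DMF controls. IC50 from dose–response curves, at least three determinations.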

Calu-6 [11] = experiment: Inhibitory concentration against Calu-6 cell line; assay type: functional, cell-based, Homo sapiens; method in brief: as §2
MCF7 [12] = experiment: Ratio of inhibition by compound against MCF-7 cell line to inhibition by cisPt against MCF-7 cell line; assay type: functional, cell-based; details: Homo sapiens
Method in brief: (§3)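 Cytotoxicity in DMEM at 37 °C, 5% CO2, quadruplicate 1:2 dilutions (50 to 0.8 μg/mL), 96 h, crystal violet read at 595 nm. Value is the ratio of the complex IC50 to the cisplatin IC50 measured on the same line.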

Calu-6 [13] = experiment: Ratio of inhibition by compound against Calu-6 cell line to inhibition by cisPt against Calu-6 cell line; assay type: functional, cell-based; details: Homo sapiens; method in brief: as §3
SK-MEL-25 [14] = experiment: Ratio of inhibition by compound against SK-MEL-25 cell line to inhibition by cisPt against SK-MEL-25 cell line; assay type: functional, cell-based; details: Homo sapiens; method in brief: as §3
Thioredoxin reductase [15] = biological target: T1, Thioredoxin reductase; experiment: Inhibitory concentration against human thioredoxin reductase; assay type: protein assay
Method in brief: (§4)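 Human TrxR purified from placenta, 5 nM in the DTNB assay or 30 nM in the Trx assay. Enzyme was preincubated 10 min at 25 °C in 100 mM potassium phosphate, 2 mM EDTA, pH 7.4, with NADPH and inhibitor (DMF stock; DMF controls). DTNB assay: 200 μM NADPH, started with 3 mM DTNB, A412. Trx assay: 100 μM NADPH, started with 20 μM hTrxC72S, A340. IC50 from dose–response curves, ≥3 determinations.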

Thioredoxin reductase [16] = biological target: T1, Thioredoxin reductase; experiment: Inhibitory concentration agains human thioredoxin reductase; assay type: protein assay; method in brief: as §4

Molecule: O=C(Cc1ccc2ccccc2c1)NNC(=O)c1ccc([N+](=O)[O-])o1
- IC50 (Thioredoxin reductase [1]): 16 µM
- IC50 (Thioredoxin reductase [2]): 215 µM
- IC50 (Thioredoxin reductase [3]): 18 µM
- IC50 [4]: 4.1 µM

Molecule: 2-(2-Amino-ethylamino)-N-(7-{2-[N'-(5-nitro-furan-2-carbonyl)-hydrazino]-2-oxo-ethyl}-naphthalen-2-yl)-acetamide; compound with GENERIC INORGANIC NEUTRAL COMPONENT [listing 1 of 2 here]
- IC50 (MCF7 [5]): 53.1 µM
- IC50 (Thioredoxin reductase [6]): 130 µM
- IC50 (Thioredoxin reductase [7]): 0.12 µM
- IC50 (SK-MEL-25 [8]): 15.1 µM
- IC50 (Thioredoxin reductase [2]): 145 µM
- Ki (Thioredoxin reductase [9]): 0.275 µM
- IC50 (Thioredoxin reductase [3]): 0.11 µM
- IC50 (Thioredoxin reductase [10]): 38 µM
- IC50 (Calu-6 [11]): 27.6 µM

Molecule: 2-(2-Amino-ethylamino)-N-(7-{2-[N'-(5-nitro-furan-2-carbonyl)-hydrazino]-2-oxo-ethyl}-naphthalen-2-yl)-acetamide; compound with GENERIC INORGANIC NEUTRAL COMPONENT [listing 2 of 2 here]
- Ratio (MCF7 [12]): 0.8
- Ratio (Calu-6 [13]): 15.3
- Ratio (SK-MEL-25 [14]): 3

Molecule: O=C1C=CC(=Nc2cc(Cl)c(O)c(Cl)c2)C=C1 [DICHLOROPHENOL INDOPHENOL]
- IC50 (Thioredoxin reductase [15]): 25 µM

Molecule: O=C1C=CC(=O)c2c(O)ccc(O)c21 [NAPHTHAZALIN]
- IC50 (Thioredoxin reductase [16]): 20 µM
